The values below come from ChEMBL document CHEMBL1147801, “NK1 antagonists based on seven membered lactam scaffolds” (Bioorg Med Chem Lett, 2006).

One data set concerns the target Substance-P receptor (Homo sapiens, UniProt P25103). Nature of the data set: Displacement of [125I] labeled substance P from human cloned NK1 receptor expressed in CHO cells. It counts as cell-based. The method, boiled down: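 Radioligand displacement assay: [¹²⁵I]-labelled substance P bound to cloned human NK1 receptor expressed in CHO cells, measured as the concentration giving IC50; mean ± SD of three determinations.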
On the technique in general: In a radioligand displacement assay an active substance lowers the binding of a labelled ligand.

In data set [1] the target is Voltage-gated inwardly rectifying potassium channel KCNH2 (Homo sapiens, UniProt Q12809). Nature of the data set: Displacement of labeled MK-499 from cloned hERG channel expressed in HEK cells. It counts as cell-based, HEK293. In general terms: Block of hERG is tested as a sign of cardiac risk.
In data set [2] the test system is Gerbil, jird. Nature of the data set: Inhibition of GR-73632-induced foot tapping in gerbil at 3 mg/kg, po after 1 hr. It counts as functional, Meriones. The following applies: for Activity: dose 3 mg/kg; for ED50: Meriones, 1 h, read-out: ID50 (the source's name). On the set-up: Activity: scale not given: the % may be the effect or the level left. The method, boiled down:
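Gerbils dosed orally 1 h before central challenge with the NK1 agonist GR73632, with foot-tapping scored. Plasma drug level at 1 h measured by LC–MS/MS after protein precipitation.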

Data set [3] relates to Gerbil, jird. Nature of the data set: Inhibition of GR-73632-induced foot tapping in po dosed gerbil after 1 hr. It counts as functional. The note with it: Meriones, read-out: ID50 (the source's name). The method, boiled down:
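Gerbils dosed orally 1 h before central challenge with the NK1 agonist GR73632, with foot-tapping scored. […] Plasma drug level at 1 h measured by LC–MS/MS after protein precipitation.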

Data set [4] is described as follows: Clearance in rat. The following applies: in vivo. It counts as ADME, organism-based.
A short description of data set [5]: Half life in rat. The following applies: in vivo. It counts as ADME, organism-based.

Voltage-gated inwardly rectifying potassium channel KCNH2, sequence (Q12809 whole entry): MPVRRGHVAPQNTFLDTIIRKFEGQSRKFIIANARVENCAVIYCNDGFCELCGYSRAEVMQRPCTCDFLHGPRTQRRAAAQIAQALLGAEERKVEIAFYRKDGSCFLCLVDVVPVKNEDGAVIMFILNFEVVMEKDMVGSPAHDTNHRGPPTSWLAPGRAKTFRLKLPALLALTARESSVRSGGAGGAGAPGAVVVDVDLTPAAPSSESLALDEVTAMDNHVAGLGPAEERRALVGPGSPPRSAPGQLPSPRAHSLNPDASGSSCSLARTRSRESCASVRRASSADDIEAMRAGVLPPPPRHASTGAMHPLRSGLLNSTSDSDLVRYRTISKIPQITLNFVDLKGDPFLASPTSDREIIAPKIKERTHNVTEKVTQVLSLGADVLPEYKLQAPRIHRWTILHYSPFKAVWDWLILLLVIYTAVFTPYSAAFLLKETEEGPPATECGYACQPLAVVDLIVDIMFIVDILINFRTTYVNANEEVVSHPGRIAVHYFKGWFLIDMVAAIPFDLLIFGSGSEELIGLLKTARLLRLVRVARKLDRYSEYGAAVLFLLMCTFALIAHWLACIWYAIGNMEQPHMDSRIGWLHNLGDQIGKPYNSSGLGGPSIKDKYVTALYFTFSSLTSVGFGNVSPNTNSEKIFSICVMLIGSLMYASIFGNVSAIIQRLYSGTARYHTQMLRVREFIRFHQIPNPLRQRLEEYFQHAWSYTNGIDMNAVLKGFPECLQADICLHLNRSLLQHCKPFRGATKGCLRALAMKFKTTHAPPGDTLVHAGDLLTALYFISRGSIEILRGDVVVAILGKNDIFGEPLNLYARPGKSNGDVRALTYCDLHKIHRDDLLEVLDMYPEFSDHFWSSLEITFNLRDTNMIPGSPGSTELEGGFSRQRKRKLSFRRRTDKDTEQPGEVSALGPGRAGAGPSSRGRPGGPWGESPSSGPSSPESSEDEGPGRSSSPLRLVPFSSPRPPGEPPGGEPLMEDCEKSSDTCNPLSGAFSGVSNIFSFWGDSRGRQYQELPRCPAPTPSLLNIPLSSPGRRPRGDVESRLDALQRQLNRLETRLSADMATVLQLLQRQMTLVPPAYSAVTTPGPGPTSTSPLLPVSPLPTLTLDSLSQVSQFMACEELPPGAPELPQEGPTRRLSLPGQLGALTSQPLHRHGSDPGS
Substance-P receptor, sequence (P25103 whole entry): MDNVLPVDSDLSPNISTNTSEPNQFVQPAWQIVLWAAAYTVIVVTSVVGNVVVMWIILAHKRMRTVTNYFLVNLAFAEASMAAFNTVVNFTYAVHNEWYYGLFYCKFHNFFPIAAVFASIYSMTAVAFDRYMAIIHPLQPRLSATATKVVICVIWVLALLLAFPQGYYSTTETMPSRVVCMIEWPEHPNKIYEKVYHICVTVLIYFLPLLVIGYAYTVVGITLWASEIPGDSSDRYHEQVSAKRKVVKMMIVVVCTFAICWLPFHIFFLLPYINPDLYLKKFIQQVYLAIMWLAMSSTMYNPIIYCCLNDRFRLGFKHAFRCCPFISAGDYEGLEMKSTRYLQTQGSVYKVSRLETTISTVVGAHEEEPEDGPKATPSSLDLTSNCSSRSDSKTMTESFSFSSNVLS

As for `C[C@@H](O[C@H]1CCN(C)C(=O)C[C@@H]1c1ccc(F)cc1)c1cc(C(F)(F)F)cc(C(F)(F)F)c1`, on Substance-P receptor, the IC50 stood at 0.53 nM. The molecule also registered an inhibition constant (Ki) in data set [1] of more than 9000 nM.

At Substance-P receptor, `C[C@@H](O[C@H]1CCc2nccn2C[C@@H]1c1ccc(F)cc1)c1cc(C(F)(F)F)cc(C(F)(F)F)c1` yielded a half-maximal inhibitory concentration (IC50) of 0.28 nM. The same molecule registered an Activity in the data set with Gerbil, jird [2] of 4%.

On Substance-P receptor, `C[C@@H](O[C@H]1CCC(=O)NC[C@@H]1c1ccc(F)cc1)c1cc(C(F)(F)F)cc(C(F)(F)F)c1` registered an IC50 of 0.14 nM. Moreover, in data set [1], the Ki is more than 9000 nM. Further, the ED50 in the data set with Gerbil, jird [3] amounted to 1.06 mg/kg. The molecule further registered a clearance in data set [4] of 33 mL/min/kg. Further, the half-life in data set [5] is 5.6 h.

With `C[C@@H](O[C@H]1CCn2ccnc2C[C@@H]1c1ccc(F)cc1)c1cc(C(F)(F)F)cc(C(F)(F)F)c1`, in data set [1], affinity was put at a Ki of 1400 nM. Further, the Activity with Gerbil, jird [2] is 0%.

`C[C@@H](O[C@H]1CCC(=O)N(C)[C@@H](C)[C@@H]1c1ccc(F)cc1)c1cc(C(F)(F)F)cc(C(F)(F)F)c1`: the Ki in data set [1] turned out to be 6700 nM.

In turn, `C[C@@H](O[C@H]1CCn2c(O)nnc2C[C@@H]1c1ccc(F)cc1)c1cc(C(F)(F)F)cc(C(F)(F)F)c1` came in with an IC50 at Substance-P receptor of 0.22 nM. The molecule also returned a Ki in data set [1] of more than 9000 nM. Also, the ED50 in the data set with Gerbil, jird [2] was 0.8 mg/kg.

Turning to `C[C@@H]1C[C@H](O[C@H](C)c2cc(C(F)(F)F)cc(C(F)(F)F)c2)[C@@H](c2ccc(F)cc2)CC(=O)N1C`, the IC50 at Substance-P receptor is 0.49 nM. Further, the inhibition constant (Ki) in data set [1] was more than 9000 nM. The same molecule returned an Activity in the data set with Gerbil, jird [2] of 8%.

Turning to `C[C@@H]1C[C@H](O[C@H](C)c2cc(C(F)(F)F)cc(C(F)(F)F)c2)[C@@H](c2ccc(F)cc2)CN(C)C1=O`, the Activity in the data set on Gerbil, jird [2] stood at 5%.

Turning to `C[C@@H]1C[C@H](O[C@H](C)c2cc(C(F)(F)F)cc(C(F)(F)F)c2)[C@@H](c2ccc(F)cc2)CNC1=O`, the IC50 at Substance-P receptor worked out at 0.23 nM. Besides, in data set [1], the affinity corresponds to a Ki of 2400 nM.

Molecule `C[C@@H]1C[C@H](O[C@H](C)c2cc(C(F)(F)F)cc(C(F)(F)F)c2)[C@@H](c2ccc(F)cc2)CC(=O)N1` displayed an IC50 on Substance-P receptor of 0.41 nM. The molecule further registered an Activity in the data set on Gerbil, jird [2] of 64%.

Turning to `C[C@@H](O[C@H]1CCC(=O)N(C)C[C@@H]1c1ccc(F)cc1)c1cc(C(F)(F)F)cc(C(F)(F)F)c1`, the IC50 on Substance-P receptor amounted to 0.12 nM. Also, the ED50 in the data set on Gerbil, jird [2] was determined as 0.64 mg/kg.

On to `C[C@@H]1NC(=O)CC[C@H](O[C@H](C)c2cc(C(F)(F)F)cc(C(F)(F)F)c2)[C@H]1c1ccc(F)cc1`, for which the Ki in data set [1] was more than 9000 nM.

As to `C[C@@H](O[C@H]1CCNC(=O)C[C@@H]1c1ccc(F)cc1)c1cc(C(F)(F)F)cc(C(F)(F)F)c1`, the IC50 at Substance-P receptor was 0.64 nM. This molecule also showed a Ki in data set [1] of more than 9000 nM. Further, the Activity in the data set on Gerbil, jird [2] was found to be 0%.

By IC50 is commonly meant the concentration that gives 50% inhibition. In general, Ki refers to the dissociation constant of the complex between target and ligand, obtained from inhibition or displacement. A word on the clearance: it is a measure of how efficiently the substance is removed, as volume per time. The half-life is the time needed for the level to fall by half in the phase considered.
